Reference: ChEMBL document CHEMBL1137561 (J Med Chem, 2007)

Key:
[1] = test system: Human immunodeficiency virus 1; assay: Antiviral activity against HIV1 with reverse transcriptase Y188L mutation in MT4 cells assessed as inhibition of viral induced cytopathic effect by MTT method; type: functional, organism-based; conditions: Human immunodeficiency virus 1, MT4
Method in brief: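 MT-4 cells infected with the HIV-1 NNRTI-resistant mutant strain. Viable cells scored at day 5 post-infection by the MTT tetrazolium colorimetric method. Values are means ± SD from at least two experiments.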

[2] = biological target: Human immunodeficiency virus type 1 reverse transcriptase (Human immunodeficiency virus 1, UniProt Q72547, Y188L); assay: Inhibition of HIV1 reverse transcriptase Y188L mutant
[3] = Resistance index, Ratio of EC50 for drug-resistant HIV1 with RT IRLL98 mutation in MT4 cells to EC50 for HIV1 NL43 in MT4 cells
[4] = Resistance index, Ratio of EC50 for drug-resistant HIV1 with RT Y181C mutation in MT4 cells to EC50 for HIV1 NL43 in MT4 cells
[5] = Resistance index, Ratio of EC50 for drug-resistant HIV1 with RT Y188L mutation in MT4 cells to EC50 for HIV1 NL43 in MT4 cells
[6] = biological target: Human immunodeficiency virus type 1 reverse transcriptase (Human immunodeficiency virus 1, UniProt Q72547, L100I); assay: Inhibition of HIV1 reverse transcriptase L100I mutant
[7] = test system: Human immunodeficiency virus 1; assay: Resistance index, ratio of Ki for HIV1 reverse transcriptase Y181I mutant to Ki for wild type HIV1 3B reverse transcriptase
Method in brief: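 Initial velocities came from radioactive nucleotide incorporation into poly(rA)/oligo(dT) 10:1, sampled every 2 min. Inhibitor spanned 0.2–5 Ki, with Lineweaver-Burk and Dixon plots. Fold-resistance is Ki mutant / Ki wild type.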

[8] = test system: Human immunodeficiency virus 1; assay: Antiviral activity against HIV1 with reverse transcriptase Y181C mutation in MT4 cells assessed as inhibition of viral induced cytopathic effect by MTT method; type: functional, organism-based; conditions: Human immunodeficiency virus 1, MT4
Method in brief: (§1)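 MT-4 cells infected with the HIV-1 NNRTI-resistant mutant strain. Viable cells scored at day 5 post-infection by the MTT tetrazolium colorimetric method. […] Values are means ± SD from at least two experiments.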

[9] = Selectivity index, ratio of CC50 for MT4 cells to EC50 for HIV1 NL43 infected MT4 cells; type: functional
[10] = biological target: Human immunodeficiency virus type 1 reverse transcriptase (Human immunodeficiency virus 1, UniProt Q72547, K103N); assay: Inhibition of HIV1 reverse transcriptase K103N mutant
[11] = biological target: Human immunodeficiency virus type 1 reverse transcriptase (Human immunodeficiency virus 1, UniProt Q72547); assay: Inhibition of wild type HIV1 3B reverse transcriptase
[12] = Inhibition of HIV1 reverse transcriptase Y1811 mutant; parameters: species or system Human immunodeficiency virus 1
Method in brief: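 Recombinant HIV-1 RT Y181I mutant, purified to >95%, 10 min preincubation with inhibitor. Radioactive nucleotide incorporation into poly(rA)/oligo(dT) 10:1 was followed at varied nucleotide substrate levels, sampling every 2 min for initial velocities. Inhibitor spanned 0.2–5 Ki. Ki came from Lineweaver-Burk and Dixon plots. Means ± SD of at least three experiments.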

[13] = biological target: Human immunodeficiency virus type 1 reverse transcriptase (Human immunodeficiency virus 1, UniProt Q72547, V106A); assay: Inhibition of HIV1 reverse transcriptase V106A mutant
[14] = Cytotoxicity against MT4 cells after 4 days by MTT method; type: cell-based; conditions: human
Method in brief: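 Mock-infected (noninfected) MT-4 cells, run in parallel with the antiviral test. Viable cells read by the MTT tetrazolium colorimetric method. […] Means ± SD from at least two experiments. The top concentration was limited where compounds precipitated in the culture medium.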

[15] = test system: Human immunodeficiency virus 1; assay: Antiviral activity against HIV1 NL43 in MT4 cells assessed as inhibition of viral induced cytopathic effect after 5 days by MTT method; conditions: Human immunodeficiency virus 1, NL43, MT4, 120 h
[16] = biological target: Human immunodeficiency virus type 1 reverse transcriptase (Human immunodeficiency virus 1, UniProt Q72547, V179D); assay: Inhibition of HIV1 reverse transcriptase V179D mutant
[17] = Resistance index, Ratio of EC50 for drug-resistant HIV1 with RT K103N mutation in MT4 cells to EC50 for HIV1 NL43 in MT4 cells
[18] = test system: Human immunodeficiency virus 1; assay: Antiviral activity against HIV1 with reverse transcriptase IRLL98 mutation in MT4 cells assessed as inhibition of viral induced cytopathic effect by MTT method; type: functional, organism-based
[19] = test system: Human immunodeficiency virus 1; assay: Antiviral activity against HIV1 with reverse transcriptase K103N mutation in MT4 cells assessed as inhibition of viral induced cytopathic effect by MTT method; type: functional, organism-based; conditions: Human immunodeficiency virus 1, MT4; method in brief: as §1
[20] = test system: Human immunodeficiency virus 1; assay: Antiviral activity against HIV1 NL43 in MT4 cells assessed as inhibition of viral induced cytopathic effect after 4 days by MTT method; type: functional, organism-based
[21] = Human immunodeficiency virus 1, MT4

Row | SMILES | EC50 [1] | Ki [2] | Ratio EC50 [3] | Ratio EC50 [4] | Ratio EC50 [5] | Ki [6] | Ratio Ki [7] | EC50 [8] | Ratio CC50/EC50 [9] | Ki [10] | Ki [11] | Ki [12] | Ki [13] | CC50 at 96 h [14] | EC50 [15] | Ki [16] | Ratio EC50 [17] | EC50 [18, 21] | EC50 [19] | other results
1 | Cc1c(C(C)c2c(F)cccc2F)nc(N(C)C)[nH]c1=O (stereo unspecified) | 50 nM | 500 nM | 17 | 47 | 167 | 1000 nM | 40 | 14 nM | >56667 | 500 nM | 100 nM | 4000 nM | 100 nM | > 17000 nM | 0.3 nM | 2000 nM | 167 | 5 nM | 50 nM | 
2 | Cc1c(C(C)c2c(F)cccc2F)nc(N2CCSCC2)[nH]c1=O (stereo unspecified) | 860 nM | 4000 nM | 20 | 10 | 287 | 5000 nM |  | 30 nM | >23667 | 10000 nM | 60 nM | > 20000 nM | 30 nM | > 71000 nM |  | 20 nM | 413 |  | 1240 nM | EC50 [20]: 3 nM; EC50 ([18]; mt4): 60 nM
3 | CCN(C)c1nc(C(C)c2c(F)cccc2F)c(C)c(=O)[nH]1 (stereo unspecified) | 30 nM | 4000 nM | 10 | 7 | 100 | 2500 nM | 250 | 2 nM | 270000 | 500 nM | 40 nM | 10000 nM | 20 nM | 81000 nM | 0.3 nM | 20 nM | 67 | 3 nM | 20 nM | 
